From PubChem
MrgX1 antagonist – human MrgX1 receptor antagonism, primary screen; actives 1.3% (n = 310,000); MRGX1-HEK293 calcium flux, Fluo-4, BAM8-22 antagonism; active compounds read low; AID 588676; B-score at 10 µM;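 active means calcium-response B-score plate-corrected more than 3 library SD below zero, starting fluorescence within 5 deviations, no agonist response on first addition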;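 further: peak minus trough fluorescence over baseline after final BAM8-22 challenge near maximal dose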
Target sequence (Q96LB2 whole entry, looked up): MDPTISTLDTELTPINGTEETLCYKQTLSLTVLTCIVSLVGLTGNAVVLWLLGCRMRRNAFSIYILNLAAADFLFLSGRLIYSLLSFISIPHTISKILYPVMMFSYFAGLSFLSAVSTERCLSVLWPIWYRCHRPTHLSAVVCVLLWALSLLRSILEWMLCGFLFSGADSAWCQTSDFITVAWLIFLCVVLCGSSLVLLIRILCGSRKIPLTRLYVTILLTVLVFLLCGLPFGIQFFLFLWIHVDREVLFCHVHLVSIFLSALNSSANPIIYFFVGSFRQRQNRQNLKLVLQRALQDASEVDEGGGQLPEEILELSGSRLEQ
RGS4 block – inhibitors of human RGS4. P49798. HEK293 M3R/RGS4 inducible, Fluo-4 calcium flux; active compounds read high; triggered by carbachol at its EC20. B-score at 10 µM. actives 0.45% (n = 310,000);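 active means B-score, a plate-corrected calcium signal, over three deviations above library mean, with baseline fluorescence within five deviations of library mean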;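 further: RGS4 expression induced by doxycycline in cells with stable M3 receptor; B-score is computed from the integrated fluorescence ratio over baseline after carbachol; higher B-score means a larger calcium signal and so more RGS4 inhibition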
Target sequence (P49798 whole entry, looked up): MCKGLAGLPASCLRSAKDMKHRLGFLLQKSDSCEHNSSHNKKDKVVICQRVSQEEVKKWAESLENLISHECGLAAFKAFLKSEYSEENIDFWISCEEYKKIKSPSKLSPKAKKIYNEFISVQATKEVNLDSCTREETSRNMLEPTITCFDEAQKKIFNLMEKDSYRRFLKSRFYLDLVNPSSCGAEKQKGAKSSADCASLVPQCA
MrgX1 ag – human MrgX1 receptor agonism, primary screen; MrgX1-HEK293 cells, Fluo-4 calcium fluorescence, agonist mode; active compounds read high; actives 0.44% (n = 310,000); B-score at 10 µM; AID 588627;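 active means calcium response B-score plate-corrected fluorescence ratio at least 3 library SD, with starting fluorescence B-score inside 5 SD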
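Test system: Stable human MrgX1 HEK293 cell line | Schedule: Overnight plating before 1 h dye loading | Read-out basis: Baseline-normalised fluorescence change ratio, B-scored | Detection: Kinetic calcium dye fluorescence, Fluo-4 NW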
MrgX1 PAM – human MrgX1 positive allosteric modulation, primary screen | Q96LB2 | MrgX1-HEK293, Fluo-4 calcium flux, FDSS; active compounds read high | B-score at 10 µM | actives 0.63% (n = 310,000) | AID 588675;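 active means plate-corrected calcium response at least 3 library SD above typical, normal starting fluorescence, not activating the receptor alone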;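 further: compound read alongside a low EC10 to EC30 dose of BAM8-22 agonist; peak minus trough fluorescence over baseline measured at the second addition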
RGS4 pot – potentiators or activators of RGS4. HEK293 M3R/inducible RGS4, carbachol calcium flux Fluo4; active compounds read low. B-score at 10 µM. actives 0.92% (n = 310,000);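 active means B-score of the integrated calcium signal more than 4 SD below the library mean, with starting fluorescence not abnormally high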;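 further: negative B-score means reduced calcium response which marks RGS4 activation or potentiation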
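System – HEK293 FlpIn-TREx cells, stable M3R, doxycycline-inducible RGS4 · Reagent – ECmax carbachol challenge · Times – compound preincubation 20 min at room temperature before agonist · Technique – Fluo4 fluorescence kinetic imaging of calcium · Measure – B score of integrated Fluo4 ratio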
* hit, by the source's call; i = inactive; · = no result shown. In the library only some 3.5% were active in any assay of this set; here they are far more common.

SMILES	MrgX1 antagonist	RGS4 block	MrgX1 ag	MrgX1 PAM	RGS4 pot
O=C(NNC(=S)NC(=O)c1cccc([N+](=O)[O-])c1)c1ccc(Br)cc1	i	i	93*	i	-8.3*
Cc1ccc(S(=O)(=O)NN2C(=O)/C(=C\c3ccc(Cl)cc3)SC2=S)cc1	i	i	i	i	i
COc1ccc(/C=C2/SC(=S)N(NS(=O)(=O)c3ccc(C)cc3)C2=O)cc1	-5.2*	i	i	i	-8.4*
CCN1CCN(C(=O)CN2C(=O)COc3ccc(S(=O)(=O)N4CCOCC4)cc32)CC1	i	i	i	i	i
COc1cccc(-c2nc(N3CCC(C)CC3)c3ccccc3n2)c1O	i	i	i	i	-7.1*
CCN(CC)S(=O)(=O)c1cccc(C(=O)/C=C2/N(C)c3ccccc3C2(C)C)c1	i	i	i	i	-7*
COc1ccc(C)cc1Nc1nc(N)c2cc(OC)c(OC)cc2n1	-4.5*	i	i	i	i
CCCc1ncc(CN2CCCC(C(=O)Nc3ccc(-c4cccc(OC)c4)cc3)C2)cn1 (configuration not stated)	i	i	i	i	i
COc1ccc(N2C(=O)/C(=C/c3ccc([N+](=O)[O-])cc3)C=C2c2ccccc2)cc1	i	i	i	i	i
COc1cc(COC(=O)c2cnc(C)cn2)c(OC)cc1Br	i	i	i	i	i
O=C(NN1C(=O)/C(=C/c2ccc(O)c(O)c2)SC1=S)c1ccccc1	i	i	32*	i	i
CCN(CC)CCN1c2ccccc2Sc2ccccc21	i	i	i	i	-7.1*
NNC(=O)c1ccc(CSc2cccc3cccnc23)cc1	-4.6*	i	i	i	i
COc1ccc2nc(NC(=O)C3COc4ccccc4O3)sc2c1 (configuration not stated)	i	i	i	i	i
O=C1c2cccc3cccc(c23)C(=O)N1CCCN1CCN(c2ccc(F)cc2)CC1	i	i	i	i	i
Cc1ccc(-n2c(C)cc(/C=C3\NC(=O)NC3=O)c2C)c(C)c1	i	i	i	i	-7.6*
CC1Cc2cc(S(=O)(=O)N3CCC(C(=O)N4CCN(c5ccccc5F)CC4)CC3)ccc2N1C(=O)C1CC1 (configuration not stated)	i	i	i	i	i
Nc1nc(Cl)cc(Nc2ccccc2Cl)n1	i	i	i	i	i
Cc1ccc(S(=O)(=O)c2cc3c(=O)n4ccccc4nc3n(CCc3ccccc3)c2=N)cc1	i	i	i	i	-7.2*
CCCOc1ccc(C2C(C(=O)c3ccco3)=C(O)C(=O)N2CCCn2ccnc2)cc1 (configuration not stated)	-7.5*	i	i	i	i
COC(=O)CCCC(=O)N1CCCC(CNS(=O)(=O)c2ccc(OC)cc2)C1 (configuration not stated)	-4.6*	i	i	i	i
Cc1ccccc1OCCSc1nc2ccccc2n1CCC(=O)O	i	i	i	i	i
Oc1c(Cl)cc(Cl)cc1CNn1cnnc1	i	i	i	i	i
O=C(/C=C\Nc1ccc(S(=O)(=O)Nc2ncccn2)cc1)c1ccccc1	·	i	·	·	i
CCCc1cc(=O)n2[nH]c(NCc3ccccc3Cl)nc2n1	i	i	i	i	i
SMILES	MrgX1 antagonist	RGS4 block	MrgX1 ag	MrgX1 PAM	RGS4 pot
Cc1ccc(-c2nc3ccc([N+](=O)[O-])cc3[nH]2)cc1	i	i	i	i	i
COc1cc(C(=O)NCC(=O)N/N=C/c2cccnc2)cc(OC)c1OC	i	i	i	i	i
CSCCC(NC(=O)c1ccc(Cl)cc1Cl)C(=O)NCc1ccncc1 (configuration not stated)	i	i	i	i	i
NCCc1c(-c2ccccc2)n(-c2ccccc2)c2ccccc12	·	i	·	·	i
CC(C)=CCOc1ccc([C@@H]2COc3c(ccc4c3C=CC(C)(C)O4)C2)c(O)c1	i	i	i	i	-9.4*
Cc1cccc(Nc2nc(N)nc(CSc3nccc(C)n3)n2)c1	i	i	i	i	i
CC(C)CC(=O)N1CCN(C(=O)c2ccc(F)cc2)CC1	i	i	i	i	i
COc1ccc(-c2csc(NC(=O)COc3ccc(N(C)S(=O)(=O)c4ccc(C)cc4)cc3)n2)cc1	i	i	i	i	i
Cc1ccc(N2CN(Cc3cccnc3)CNC2=S)c(C)c1	i	i	i	i	i
O=C(/C=C/c1ccccc1Cl)Nc1ccc(-c2nnc3n2CCCCC3)cc1	i	i	i	i	-8.1*
O=C1NN(c2cccc(Br)c2)C(=O)/C1=C/c1cccs1	i	i	30*	i	i
CCOC(=O)C1=C(O)c2ccccc2C(=O)/C1=C\c1ccc(C)cc1	i	·	28*	i	·
Cc1cccc(NC(=O)c2n[nH]c([N+](=O)[O-])c2Br)c1C	i	i	i	7.1*	i
CN(Cc1ccc(C#CCCO)cc1)CC1CCCN(CCc2ccc(Cl)cc2)C1 (configuration not stated)	i	i	i	i	i
O=C(N/N=C/c1c(O)ccc2ccccc12)c1cccnc1	-7.6*	i	i	i	i
COc1cc(-c2ncc3ccccn23)cc(OC)c1OC	i	i	i	i	i
CN1C(=O)C2(c3ccccc31)C1CCCC=C1C(C#N)=C(N)C2(C#N)C#N (configuration not stated)	i	·	i	6.7*	·
CCCc1cc(-c2n[nH]c(=S)n2CC)cs1	i	i	i	i	i
N/C(Cn1cncn1)=N\NC(=O)c1ccc(Cl)cc1Cl	-4.5*	i	i	i	i
Cc1c(/C=N/NC(=O)c2ccccc2O)c2ccccn2c1C(=O)c1ccc(F)cc1	-7.1*	i	i	i	i
O=C(NCCCN1CCN(Cc2ccccc2)CC1)c1nnc(Cc2c(F)cccc2Cl)o1	-4.7*	i	i	i	i
C/C(=N\OC(=O)NC(C)C)c1sc(-c2ccc(Cl)cc2)nc1C	i	i	i	17*	i
CS(=O)(=O)C1=NSC2=NC(=O)/C(=C\c3ccc(OC(=O)c4ccco4)c(Br)c3)C(=N)N21	i	i	i	17*	i
COC(=O)CC1=NN(c2nc3ccccc3s2)C(=O)/C1=C/N(C)C	i	i	i	15*	i
